Data from ChEMBL document CHEMBL1141663, “Synthesis and antibacterial activity of bis-[2-hydroxy-3-(1,7,8,9,10-pentamethyl-3,5-dioxo-4-aza-tricyclo[5.2.1.0(2,6)]dec-8-en-4-yloxy)-propyl]-dimethyl-ammonium chloride” (2008).
In brackets after ≈: the same amount, converted by molar mass. Activity calls are given as the source filed them. The calls are words filed in the database; no cut-off is given here.

Legend:
Candida albicans [1] = assay: microbe, parasite or virus in culture; settings: ATCC 10231, read-out: IZ
Escherichia coli [2] = assay: Antibacterial activity against Escherichia coli ATCC […] at 10 ug/disk after 24 to 48 hrs by disc-diffusion method; type: functional, organism-based
Staphylococcus aureus [3] = assay: Antibacterial activity against Staphylococcus aureus ATCC 6538P at 10 ug/disk after 24 to 48 hrs by disc-diffusion method
Bacillus subtilis [4] = assay: Antibacterial activity against Bacillus subtilis ATCC 6633 at 10 ug/disk after 24 to 48 hrs by disc-diffusion method; type: functional, organism-based
Staphylococcus aureus [5] = assay: Antibacterial activity against Staphylococcus aureus NCTC 4163 at 10 ug/disk after 24 to 48 hrs by disc-diffusion method; type: functional, organism-based
Staphylococcus aureus [6] = assay: Antibacterial activity against Staphylococcus aureus ATCC 25923 at 10 ug/disk after 24 to 48 hrs by disc-diffusion method
Pseudomonas aeruginosa [7] = assay: Antibacterial activity against Pseudomonas aeruginosa NCTC 6749 at 10 ug/disk after 24 to 48 hrs by disc-diffusion method; type: functional, organism-based
Enterococcus hirae [8] = assay: Antibacterial activity against Enterococcus hirae ATCC 10541 at 10 ug/disk after 24 to 48 hrs by disc-diffusion method
Pseudomonas aeruginosa [9] = assay: Antibacterial activity against Pseudomonas aeruginosa ATCC […] at 10 ug/disk after 24 to 48 hrs by disc-diffusion method; type: functional, organism-based
[10] = test system: Bordetella bronchiseptica; assay: Antibacterial activity against Bordetella bronchiseptica ATCC 4617 at 10 ug/disk after 24 to 48 hrs by disc-diffusion method; type: functional, organism-based
Escherichia coli [11] = assay: Antibacterial activity against Escherichia coli ATCC […] at 10 ug/disk after 24 to 48 hrs by disc-diffusion method; type: functional, organism-based
Staphylococcus aureus [12] = assay: Antibacterial activity against Staphylococcus aureus ATCC 29213 at 10 ug/disk after 24 to 48 hrs by disc-diffusion method; type: functional, organism-based
Staphylococcus aureus [13] = assay: Antibacterial activity against methicillin-resistant Staphylococcus aureus 1/04 isolates after 18 hrs; type: functional
In short: (§1)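 Agar-dilution MIC on Mueller–Hinton II agar per CLSI guidelines. Aqueous test solutions were added to liquid agar to give two dilution series across 6.25–400 µg/mL. Solidified plates were spot-inoculated with 2 µL aliquots to a final inoculum of 10^4 […]. […] Strains were standard S. aureus strains or hospital patient isolates typed MSSA/MRSA.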

Staphylococcus aureus [14] = assay: Antibacterial activity against methicillin-resistant Staphylococcus aureus 83/05 isolates after 18 hrs; type: functional
In short: as §1

Staphylococcus aureus [15] = assay: Antibacterial activity against methicillin-susceptible Staphylococcus aureus 14/04 isolates after 18 hrs; type: functional
In short: as §1

Staphylococcus aureus [16] = assay: Antibacterial activity against methicillin-resistant Staphylococcus aureus 29/04 isolates after 18 hrs; type: functional
In short: as §1

Staphylococcus aureus [17] = assay: Antibacterial activity against methicillin-resistant Staphylococcus aureus 55/05 isolates after 18 hrs; type: functional
In short: as §1

Escherichia coli [18] = assay: microbe, parasite or virus in culture; settings: ATCC 10538, read-out: IZ
Candida albicans [19] = assay: Antimicrobial activity against Candida albicans ATCC 10231 at 5 ug/disk after 24 to 48 hrs by disc-diffusion method; type: functional, organism-based
Staphylococcus aureus [20] = assay: Antibacterial activity against Staphylococcus aureus NCTC 4163 after 18 hrs; type: functional; settings: NCTC 4163, 18 h
In short: as §1

Enterococcus hirae [21] = assay: Antibacterial activity against Enterococcus hirae ATCC 10541 at 5 ug/disk after 24 to 48 hrs by disc-diffusion method; type: functional, organism-based
Escherichia coli [22] = assay: microbe, parasite or virus in culture; settings: ATCC 25922, read-out: IZ
Pseudomonas aeruginosa [23] = assay: microbe, parasite or virus in culture; settings: NCTC 6749, read-out: IZ
Staphylococcus aureus [24] = assay: Antibacterial activity against methicillin-susceptible Staphylococcus aureus 7/04 isolates after 18 hrs; type: functional
In short: as §1

Staphylococcus aureus [25] = assay: Antibacterial activity against methicillin-susceptible Staphylococcus aureus 69/05 isolates after 18 hrs; type: functional
In short: as §1

Staphylococcus aureus [26] = assay: Antibacterial activity against methicillin-resistant Staphylococcus aureus 91/06 isolates after 18 hrs; type: functional
In short: as §1

Staphylococcus aureus [27] = assay: Antibacterial activity against methicillin-susceptible Staphylococcus aureus 2/04 isolates after 18 hrs; type: functional
In short: as §1

Staphylococcus aureus [28] = assay: microbe, parasite or virus in culture; settings: ATCC 29213, read-out: IZ
Staphylococcus aureus [29] = assay: Antibacterial activity against methicillin-susceptible Staphylococcus aureus 101/06 isolates after 18 hrs; type: functional
In short: as §1

Staphylococcus aureus [30] = assay: Antibacterial activity against methicillin-susceptible Staphylococcus aureus 3/04 isolates after 18 hrs; type: functional
In short: as §1

Staphylococcus aureus [31] = assay: Antibacterial activity against methicillin-susceptible Staphylococcus aureus 65/05 isolates after 18 hrs; type: functional
In short: as §1

Staphylococcus aureus [32] = assay: Antibacterial activity against methicillin-resistant Staphylococcus aureus 48/05 isolates after 18 hrs; type: functional
In short: as §1

Staphylococcus aureus [33] = assay: Antibacterial activity against methicillin-resistant Staphylococcus aureus 19/04 isolates after 18 hrs; type: functional
In short: as §1

Staphylococcus aureus [34] = assay: Antibacterial activity against methicillin-resistant Staphylococcus aureus 79/05 isolates after 18 hrs; type: functional
In short: as §1

Staphylococcus aureus [35] = assay: microbe, parasite or virus in culture; settings: NCTC 4163, read-out: IZ
Staphylococcus aureus [36] = assay: Antibacterial activity against methicillin-susceptible Staphylococcus aureus 38/05 isolates after 18 hrs; type: functional
In short: as §1

Staphylococcus aureus [37] = assay: Antibacterial activity against methicillin-resistant Staphylococcus aureus 47/05 isolates after 18 hrs; type: functional
In short: as §1

Staphylococcus aureus [38] = assay: Antibacterial activity against methicillin-susceptible Staphylococcus aureus 72/05 isolates after 18 hrs; type: functional
In short: as §1

Staphylococcus aureus [39] = assay: Antibacterial activity against methicillin-susceptible Staphylococcus aureus 49/05 isolates after 18 hrs; type: functional
In short: as §1

Staphylococcus aureus [40] = assay: Antibacterial activity against methicillin-resistant Staphylococcus aureus 92/06 isolates after 18 hrs; type: functional
In short: as §1

Staphylococcus aureus [41] = assay: Antibacterial activity against methicillin-resistant Staphylococcus aureus 53/05 isolates after 18 hrs; type: functional
In short: as §1

Staphylococcus aureus [42] = assay: microbe, parasite or virus in culture; settings: ATCC 25923, read-out: IZ
Staphylococcus aureus [43] = assay: Antibacterial activity against Staphylococcus aureus ATCC 29213 after 18 hrs; type: functional; settings: ATCC 29213, 18 h
In short: as §1

Staphylococcus aureus [44] = assay: Antibacterial activity against methicillin-susceptible Staphylococcus aureus 42/05 isolates after 18 hrs; type: functional
In short: as §1

Staphylococcus aureus [45] = assay: Antibacterial activity against Staphylococcus aureus ATCC 6538P after 18 hrs; type: functional
In short: as §1

Staphylococcus aureus [46] = assay: Antibacterial activity against methicillin-resistant Staphylococcus aureus 46/05 isolates after 18 hrs; type: functional
In short: as §1

Staphylococcus aureus [47] = assay: Antibacterial activity against methicillin-resistant Staphylococcus aureus 54/05 isolates after 18 hrs; type: functional
In short: as §1

Staphylococcus aureus [48] = assay: Antibacterial activity against methicillin-susceptible Staphylococcus aureus 40/05 isolates after 18 hrs; type: functional
In short: as §1

Staphylococcus aureus [49] = assay: Antibacterial activity against methicillin-susceptible Staphylococcus aureus 98/06 isolates after 18 hrs; type: functional
In short: as §1

Staphylococcus aureus [50] = assay: Antibacterial activity against methicillin-resistant Staphylococcus aureus 93/06 isolates after 18 hrs; type: functional
In short: as §1

Staphylococcus aureus [51] = assay: microbe, parasite or virus in culture; settings: ATCC 6538P, read-out: IZ
Staphylococcus aureus [52] = assay: Antibacterial activity against Staphylococcus aureus ATCC 25923 after 18 hrs; type: functional; settings: ATCC 25923, 18 h
In short: as §1

Staphylococcus aureus [53] = assay: Antibacterial activity against methicillin-susceptible Staphylococcus aureus 28/04 isolates after 18 hrs; type: functional
In short: as §1

Pseudomonas aeruginosa [54] = assay: microbe, parasite or virus in culture; settings: ATCC 15442, read-out: IZ
Staphylococcus aureus [55] = assay: Antibacterial activity against methicillin-susceptible Staphylococcus aureus 60/05 isolates after 18 hrs; type: functional
In short: as §1

Staphylococcus aureus [56] = assay: Antibacterial activity against methicillin-susceptible Staphylococcus aureus 102/06 isolates after 18 hrs; type: functional
In short: as §1

Staphylococcus aureus [57] = assay: Antibacterial activity against methicillin-susceptible Staphylococcus aureus 4/04 isolates after 18 hrs; type: functional
In short: as §1

Staphylococcus aureus [58] = assay: Antibacterial activity against methicillin-resistant Staphylococcus aureus 56/05 isolates after 18 hrs; type: functional
In short: as §1

Bacillus subtilis [59] = assay: microbe, parasite or virus in culture; settings: ATCC 6633, read-out: IZ
Staphylococcus aureus [60] = assay: Antibacterial activity against methicillin-susceptible Staphylococcus aureus 6/04 isolates after 18 hrs; type: functional
In short: as §1

[61] = test system: Bordetella bronchiseptica; assay: microbe, parasite or virus in culture; settings: ATCC 4617, read-out: IZ

## Clc1ccc(COC(Cn2ccnc2)c2ccc(Cl)cc2Cl)c(Cl)c1 (stereo unspecified) [MICONAZOLE]
Candida albicans [1]
  zone of inhibition at 10 µg/disc: 20 mm
Escherichia coli [2]
  Activity: inactive
Staphylococcus aureus [3]
  Activity: inactive
Bacillus subtilis [4]
  Activity: inactive
Staphylococcus aureus [5]
  Activity: inactive
Staphylococcus aureus [6]
  Activity: inactive
Pseudomonas aeruginosa [7]
  Activity: inactive
Enterococcus hirae [8]
  Activity: inactive
Pseudomonas aeruginosa [9]
  Activity: inactive
[10]
  Activity: inactive
Escherichia coli [11]
  Activity: inactive
Staphylococcus aureus [12]
  Activity: inactive

## O=C(O)c1cn(C2CC2)c2cc(N3CCNCC3)c(F)cc2c1=O [CIPROFLOXACIN]
Staphylococcus aureus [13]
  MIC: 64 µg/mL (≈ 193 µM)
Staphylococcus aureus [14]
  MIC: 32 µg/mL (≈ 96.6 µM)
Staphylococcus aureus [15]
  MIC: 1 µg/mL (≈ 3.02 µM)
Staphylococcus aureus [16]
  MIC: 64 µg/mL (≈ 193 µM)
Staphylococcus aureus [17]
  MIC: 128 µg/mL (≈ 386 µM)
Escherichia coli [18]
  zone of inhibition at 5 µg/disc: 34 mm
Candida albicans [19]
  Activity: inactive
Staphylococcus aureus [20]
  MIC: 0.5 µg/mL (≈ 1.51 µM)
Enterococcus hirae [21]
  Activity: inactive
Escherichia coli [22]
  zone of inhibition at 5 µg/disc: 35 mm
Pseudomonas aeruginosa [23]
  zone of inhibition at 5 µg/disc: 26 mm
Staphylococcus aureus [24]
  MIC: 2 µg/mL (≈ 6.04 µM)
Staphylococcus aureus [25]
  MIC: 2 µg/mL (≈ 6.04 µM)
Staphylococcus aureus [26]
  MIC: > 128 µg/mL
Staphylococcus aureus [27]
  MIC: > 4 µg/mL
Staphylococcus aureus [28]
  zone of inhibition at 5 µg/disc: 22 mm
Staphylococcus aureus [29]
  MIC: 0.25 µg/mL (≈ 0.754 µM)
Staphylococcus aureus [30]
  MIC: 0.25 µg/mL (≈ 0.754 µM)
Staphylococcus aureus [31]
  MIC: 0.5 µg/mL (≈ 1.51 µM)
Staphylococcus aureus [32]
  MIC: 128 µg/mL (≈ 386 µM)
Staphylococcus aureus [33]
  MIC: 64 µg/mL (≈ 193 µM)
Staphylococcus aureus [34]
  MIC: 128 µg/mL (≈ 386 µM)
Staphylococcus aureus [35]
  zone of inhibition at 5 µg/disc: 26 mm
Staphylococcus aureus [36]
  MIC: 0.25 µg/mL (≈ 0.754 µM)
Staphylococcus aureus [37]
  MIC: 128 µg/mL (≈ 386 µM)
Staphylococcus aureus [38]
  MIC: 0.25 µg/mL (≈ 0.754 µM)
Staphylococcus aureus [39]
  MIC: 0.25 µg/mL (≈ 0.754 µM)
Staphylococcus aureus [40]
  MIC: 8 µg/mL (≈ 24.1 µM)
Staphylococcus aureus [41]
  MIC: 128 µg/mL (≈ 386 µM)
Staphylococcus aureus [42]
  zone of inhibition at 5 µg/disc: 26 mm
Staphylococcus aureus [43]
  MIC: 0.5 µg/mL (≈ 1.51 µM)
Staphylococcus aureus [44]
  MIC: 2 µg/mL (≈ 6.04 µM)
Staphylococcus aureus [45]
  MIC: 0.5 µg/mL (≈ 1.51 µM)
Staphylococcus aureus [46]
  MIC: 64 µg/mL (≈ 193 µM)
Staphylococcus aureus [47]
  MIC: 128 µg/mL (≈ 386 µM)
Staphylococcus aureus [48]
  MIC: 0.5 µg/mL (≈ 1.51 µM)
Staphylococcus aureus [49]
  MIC: 0.25 µg/mL (≈ 0.754 µM)
Staphylococcus aureus [50]
  MIC: 128 µg/mL (≈ 386 µM)
Staphylococcus aureus [51]
  zone of inhibition at 5 µg/disc: 28 mm
Staphylococcus aureus [52]
  MIC: 0.5 µg/mL (≈ 1.51 µM)
Staphylococcus aureus [53]
  MIC: 1 µg/mL (≈ 3.02 µM)
Pseudomonas aeruginosa [54]
  zone of inhibition at 5 µg/disc: 26 mm
Staphylococcus aureus [55]
  MIC: 0.5 µg/mL (≈ 1.51 µM)
Staphylococcus aureus [56]
  MIC: 0.5 µg/mL (≈ 1.51 µM)
Staphylococcus aureus [57]
  MIC: 0.25 µg/mL (≈ 0.754 µM)
Staphylococcus aureus [58]
  MIC: 32 µg/mL (≈ 96.6 µM)
Bacillus subtilis [59]
  zone of inhibition at 5 µg/disc: 40 mm
Staphylococcus aureus [60]
  MIC: 0.25 µg/mL (≈ 0.754 µM)
[61]
  zone of inhibition at 5 µg/disc: 31 mm
